These results are taken from ChEMBL document CHEMBL3769366, “Novel tricyclic pyrazolo[1,5-d][1,4]benzoxazepin-5(6H)-one: Design, synthesis, model and use as hMAO-B inhibitors” (Bioorg Med Chem, 2016).

The target in data set [1] is T1, Amine oxidase [flavin-containing] A (Homo sapiens, UniProt P21397).
T1 sequence (P21397 whole entry): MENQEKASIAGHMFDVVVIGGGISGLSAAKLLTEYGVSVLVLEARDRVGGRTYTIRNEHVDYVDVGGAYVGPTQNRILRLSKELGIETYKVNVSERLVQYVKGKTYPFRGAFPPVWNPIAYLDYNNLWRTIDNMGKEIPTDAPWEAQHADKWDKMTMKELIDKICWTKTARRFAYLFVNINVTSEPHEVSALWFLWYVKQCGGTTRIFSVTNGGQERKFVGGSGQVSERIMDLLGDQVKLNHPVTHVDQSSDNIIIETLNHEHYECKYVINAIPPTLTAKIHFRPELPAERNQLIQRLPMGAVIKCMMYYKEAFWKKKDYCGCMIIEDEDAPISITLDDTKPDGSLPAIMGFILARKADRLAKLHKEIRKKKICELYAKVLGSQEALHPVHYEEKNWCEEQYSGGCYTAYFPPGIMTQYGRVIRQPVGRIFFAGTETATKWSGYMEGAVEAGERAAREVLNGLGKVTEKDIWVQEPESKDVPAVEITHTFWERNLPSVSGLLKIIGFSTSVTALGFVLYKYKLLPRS
Put plainly: Inhibition of recombinant human microsomal MAO-A expressed in baculovirus-infected insect cells using p-tyramine as substrate assessed as H2O2 production at 60 uM pretreated for 15 mins followed by addition of Amplex Red, horseradish peroxidase and substrate measured for 15 mins by fluorimetric method. The settings on record: 0.25 h. An outline of the steps: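 Human MAO-A from microsomes of insect cells infected with recombinant baculovirus, 1.1 µg protein, adjusted to a rate of 165 pmol p-tyramine/min. Inhibitors in 0.05 M sodium phosphate pH 7.4, preincubated 15 min at 37 °C. Reaction started with 200 µM Amplex Red, 1 U/mL HRP and 1 mM p-tyramine. H2O2-derived resorufin fluorescence (ex 545/em 590 nm) read over 15 min at 37 °C, linear phase.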

Data set [2] is filed under the species Homo sapiens. Briefly: Selectivity index, ratio of IC50 for recombinant human microsomal MAO-A to recombinant human microsomal MAO-B.
Data set [3] has as its target T2, Amine oxidase [flavin-containing] B (Homo sapiens, UniProt P27338).
T2 sequence (P27338 whole entry): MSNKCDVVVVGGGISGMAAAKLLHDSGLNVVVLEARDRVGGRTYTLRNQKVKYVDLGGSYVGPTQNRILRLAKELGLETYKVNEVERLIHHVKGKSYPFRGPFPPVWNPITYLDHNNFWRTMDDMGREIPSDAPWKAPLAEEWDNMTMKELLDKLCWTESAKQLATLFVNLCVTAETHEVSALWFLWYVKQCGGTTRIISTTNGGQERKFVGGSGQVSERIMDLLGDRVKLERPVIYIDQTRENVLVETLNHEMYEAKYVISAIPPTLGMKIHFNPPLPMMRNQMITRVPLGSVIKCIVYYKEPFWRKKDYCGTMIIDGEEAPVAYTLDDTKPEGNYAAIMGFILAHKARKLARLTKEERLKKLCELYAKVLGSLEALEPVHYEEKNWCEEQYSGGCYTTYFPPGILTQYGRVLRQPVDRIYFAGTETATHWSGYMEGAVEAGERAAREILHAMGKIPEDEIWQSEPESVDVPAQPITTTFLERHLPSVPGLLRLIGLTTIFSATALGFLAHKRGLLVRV
Briefly: Inhibition of recombinant human microsomal MAO-B expressed in baculovirus-infected insect cells using p-tyramine as substrate assessed as H2O2 production pretreated for 15 mins followed by addition of Amplex Red, horseradish peroxidase and substrate measured for 15 mins by fluorimetric method. Format: cell-based.

In data set [4] the target is T1, Amine oxidase [flavin-containing] A. Put plainly: Inhibition of recombinant human microsomal MAO-A expressed in baculovirus-infected insect cells using p-tyramine as substrate assessed as H2O2 production pretreated for 15 mins followed by addition of Amplex Red, horseradish peroxidase and substrate measured for 15 mins by fluorimetric method.
Data set [5] deals with T2, Amine oxidase [flavin-containing] B. Put plainly: Inhibition of recombinant human microsomal MAO-B expressed in baculovirus-infected insect cells using p-tyramine as substrate assessed as H2O2 production at 60 uM pretreated for 15 mins followed by addition of Amplex Red, horseradish peroxidase and substrate measured for 15 mins by fluorimetric method. As to conditions: 0.25 h; call rule not given here.

With `CC(C)c1ccc(C2=NN3C(=O)COc4ccccc4C3C2)cc1` (stereo not given), the “inhibition (INH)” value in data set [1] is “Not Active”. Moreover, in data set [2], the Ratio IC50 turned out to be 17. For the same molecule, the IC50 in data set [3] came out at 3520 nM.

As to `CC1Oc2ccccc2C2CC(c3ccc(Cl)cc3)=NN2C1=O` (stereo not given), the “inhibition (INH)” value in data set [1] is on record as “Not Active”. In addition, the Ratio IC50 in data set [2] came to 133. The IC50 in data set [3] came to 452 nM.

For `C#CCN(C)[C@H](C)Cc1ccccc1` [SELEGILINE], the “inhibition (INH)” value in data set [1] is “Not Active”.

Turning to `O=C1COc2ccc(Cl)cc2C2CC(c3ccc(F)cc3)=NN12` (stereo not given), the Ratio IC50 in data set [2] was found to be 19.2. The results for the IC50 in data set [4] and in data set [3] were 4650 nM and 242 nM, respectively.

Take `COc1ccc(C2=NN3C(=O)C(C)Oc4ccccc4C3C2)cc1` (stereo not given): the “inhibition (INH)” value in data set [1] is reported as “Not Active”. Also, the INH entry in data set [5] is listed as “Not Active”.

Take `O=C1COc2ccccc2C2CC(c3ccccc3Cl)=NN12` (stereo not given): the Ratio IC50 in data set [2] was 42.1. Further, the IC50 was 55700 nM in data set [4] and 1320 nM in data set [3].

Turning to `CC1Oc2ccccc2C2CC(c3ccccc3)=NN2C1=O` (stereo not given), in data set [1], the “inhibition (INH)” value is given as “Not Active”. In data set [2], the Ratio IC50 was found to be 1.7. In addition, the IC50 in data set [3] is 34700 nM.

As for `Cc1ccccc1C1=NN2C(=O)COc3ccccc3C2C1` (stereo not given), in data set [1], the “inhibition (INH)” value is reported as “Not Active”. In data set [5], the INH result is on record as “Not Active”.

On to `CC1Oc2ccccc2C2CC(c3ccccc3Cl)=NN2C1=O` (stereo not given), for which the Ratio IC50 in data set [2] was determined as 11.7. Moreover, the IC50 in data set [4] amounted to 4050 nM; in data set [3] it was 348 nM.

For the molecule `Cc1ccc(C2=NN3C(=O)C(C)Oc4ccccc4C3C2)cc1` (stereo not given), the “inhibition (INH)” value in data set [1] is given as “Not Active”. The Ratio IC50 in data set [2] stood at 1.3. In addition, in data set [3], the IC50 is 45200 nM.

For `Cc1ccc(C2=NN3C(=O)COc4ccccc4C3C2)cc1` (stereo not given), the “inhibition (INH)” value in data set [1] was “Not Active”. In data set [5], the INH entry is on record as “Not Active”.

`COc1ccc(C2=NN3C(=O)COc4c(Br)cc(Br)cc4C3C2)cc1` (stereo not given): the Ratio IC50 in data set [2] is 10.2. Also, the IC50 in data set [4] is 4760 nM; in data set [3], 467 nM.

Regarding `O=C1COc2ccc(Cl)cc2C2CC(c3ccccc3F)=NN12` (stereo not given), the “inhibition (INH)” value in data set [1] is on record as “Not Active”. Besides, the Ratio IC50 in data set [2] turned out to be 103. Further, the IC50 in data set [3] stood at 584 nM.

For the molecule `COc1ccc(C2=NN3C(=O)COc4ccc(Cl)cc4C3C2)cc1` (stereo not given), the “inhibition (INH)” value in data set [1] is reported as “Not Active”. The Ratio IC50 in data set [2] is 22. Further, the IC50 in data set [3] turned out to be 2720 nM.

Take `O=C1COc2ccccc2C2CC(c3ccc(Cl)cc3)=NN12` (stereo not given): the INH entry in data set [5] is “Not Active”. Also, the Ratio IC50 in data set [2] was 0.9. For the same molecule, the IC50 in data set [4] worked out at 53300 nM.

With `O=C1COc2ccccc2C2CC(c3ccc(F)cc3)=NN12` (stereo not given), the “inhibition (INH)” value in data set [1] is reported as “Not Active”. The Ratio IC50 in data set [2] came to 33.7. In addition, the IC50 in data set [3] came out at 1780 nM.

Turning to `O=C1COc2ccc(Cl)cc2C2CC(c3ccccc3)=NN12` (stereo not given), in data set [1], the “inhibition (INH)” value is “Not Active”. In addition, in data set [2], the Ratio IC50 came out at 23.4. Also, the 50% inhibitory concentration (IC50) in data set [3] turned out to be 2570 nM.

Regarding `Cc1ccc(C2=NN3C(=O)COc4ccc(Cl)cc4C3C2)cc1` (stereo not given), in data set [2], the Ratio IC50 worked out at 2.4. For the same molecule, the IC50 is 3900 nM in data set [4] and 1630 nM in data set [3].

With `COc1ccc(C2=NN3C(=O)COc4ccccc4C3C2)cc1` (stereo not given), in data set [1], the “inhibition (INH)” value is listed as “Not Active”. The INH entry in data set [5] is “Not Active”.

Take `O=C1COc2ccc(Cl)cc2C2CC(c3ccc(Cl)cc3)=NN12` (stereo not given): the Ratio IC50 in data set [2] was 9.3. Moreover, the IC50 in data set [4] stood at 4710 nM; in data set [3], 504 nM.

For the molecule `O=C1COc2ccccc2C2CC(c3ccccc3)=NN12` (stereo not given), the Ratio IC50 in data set [2] was determined as 0.8. Moreover, the IC50 in data set [4] was 2190 nM; in data set [3], 2880 nM.

With `CC1Oc2ccccc2C2CC(c3ccc(F)cc3)=NN2C1=O` (stereo not given), the “inhibition (INH)” value in data set [1] is “Not Active”. Further, the Ratio IC50 in data set [2] is 271. Further, the 50% inhibitory concentration (IC50) in data set [3] is 221 nM.

The IC50 is the concentration needed to halve the response being measured.
